# OX1R antag-1: antagonists of human orexin 1 receptor (OX1R); Orexin/Hypocretin receptor type 1 (Homo sapiens), O43613; hit rate 1.8% among 330,000; inhibition, % at 6.6 µM; OX1R-expressing cells, FRET antagonist read-out; in the data active = inhibition mostly above about 38%, no sharp cut-off; inactive = mostly below about 40%;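 note: 0% = agonist challenge alone and 100% = reference antagonist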
# Target sequence (O43613 whole entry, looked up): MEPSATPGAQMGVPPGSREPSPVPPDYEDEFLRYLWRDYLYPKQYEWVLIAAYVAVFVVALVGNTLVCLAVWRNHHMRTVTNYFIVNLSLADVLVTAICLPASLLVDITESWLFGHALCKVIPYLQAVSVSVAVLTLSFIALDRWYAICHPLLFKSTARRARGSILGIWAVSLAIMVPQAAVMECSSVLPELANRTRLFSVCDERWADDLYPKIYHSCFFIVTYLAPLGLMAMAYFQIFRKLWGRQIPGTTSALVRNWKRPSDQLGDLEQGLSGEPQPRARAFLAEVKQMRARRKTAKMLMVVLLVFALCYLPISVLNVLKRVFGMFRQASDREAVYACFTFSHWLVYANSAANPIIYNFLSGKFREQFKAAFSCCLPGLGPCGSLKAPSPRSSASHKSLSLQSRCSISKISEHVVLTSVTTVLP
# TAAR1 antagonist: human TAAR1 antagonists, primary screen, Fluo-8 calcium fluorescence, CHO RD-HGA16 cells. antagonist. inhibition, % at 3 µM. hit rate 1.5% among 360,000. AID 624466, 2012;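 active = inhibition above a per-plate cutoff, the mean inhibition of test compounds on that plate plus 3 SD, cut at about 49% in these data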;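 note: 0% = DMSO plus EC80 beta-PEA response and 100% = DMSO alone without agonist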
#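 Material: RD-HGA16 CHO cells with stable hTAAR1 and Gα16; Dosing: single nominal final test compound concentration of 3 µM; Schedule: seeding 17-24 h prior, 75-min 37 °C, 30-min RT dye loading; Detection: kinetic Fluo-8 calcium fluorescence measurement; Measure: % inhibition from peak post-agonist over basal fluorescence ratio; Benchmarks: vehicle and agonist controls.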
# CHO parental Ca: ATP-evoked calcium signal inhibitors, parental CHO, primary screen, counter-screen for OX1R antagonist project, cell-based, fluorescence, Fluo-8 calcium dye; parental CHO-K1, ATP-induced calcium, Fluo-8 fluorescence; inhibition, % at 5.6 µM; hit rate 0.63% among 330,000; AID 463079, 2010;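 active = inhibition above that plate's mean sample inhibition plus 3 SD, cut at about 26% in these data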;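 note: 0% = ATP-challenged DMSO wells and 100% = DMSO wells without ATP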
#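 Material – parental CHO cells · Reagent – ATP stimulus · Compound – single nominal dose of 5.6 µM per compound · Detection – Fluo-8 fluorescence · Read-out basis – percent inhibition of calcium signal · Controls – ATP-challenged DMSO wells low, unchallenged DMSO wells high · Repeats – no replicates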
# GalR3 antagonist: GalR3 antagonists in HEK293 cells, primary screen, cell-based, fluorescence readout; inhibition, % at 3 µM; HEK293 GalR3-CNG cAMP membrane potential fluorescence; galR3 body fused to GalR1 C-terminus; AID 651719, 2012; hit rate 0.44% among 360,000;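 active = inhibition above the screen-wide average plus 3 SD, cut at about 13% in these data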;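 note: forskolin and galanin both at EC90 stimulate the cells; cAMP rise reported by CNG channel membrane potential dye signal; 0% = forskolin plus galanin with DMSO and 100% = forskolin alone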
# TAAR1 ag: human TAAR1 agonists, primary screen, Fluo-8 calcium fluorescence, CHO RD-HGA16 cells; activation, % at 3 µM; hit rate 0.99% among 360,000; Trace amine-associated receptor 1 (Homo sapiens), Q96RJ0; vehicle wells 0%, saturating PEA agonist 100%;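 active = activation above the mean activation of all test compounds in the run plus 3 SD, cut at about 38% in these data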
#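 Repeats: no replicates (n 1) | Material: CHO-derived RD-HGA16 cells with stable Gα16 and human TAAR1 | Technique: Kinetic Fluo-8 calcium fluorescence | Schedule: 17-24 h seeding, 75 min 37 °C dye, 30 min RT | Evaluation: % activation from peak over basal fluorescence ratio, DMSO-to-PEA scaled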
# OX1R antag-2: OX1R (HCRTR1) antagonists, primary screen, fluorescence, CHO/OX1R cells, Fluo-8 calcium, orexin A. Orexin/Hypocretin receptor type 1 (Homo sapiens), O43613. Fluo-8 calcium fluorescence. inhibition, % at 5 µM. hit rate 0.43% among 330,000;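 active = inhibition above its plate's threshold, mean inhibition of all tested compounds on the plate plus 3 SD, cut at about 37% in these data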;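 note: 0% = orexin A challenge wells and 100% = SB-334867-A antagonist wells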
# The depositor's hits bear a star; . = not tested or not shown. An excerpt weighted towards active compounds, which were near 4.3% of everything screened.
SMILES,OX1R antag-1,TAAR1 antagonist,CHO parental Ca,GalR3 antagonist,TAAR1 ag,OX1R antag-2
COC(=O)C1=C(C)N(Cc2ccccc2C(F)(F)F)C(=NCc2ccccc2)NC1c1cccc(C(F)(F)F)c1 (stereo not drawn),.,-28,.,-8,6,.
CN(C)C(CNC(=O)c1ccc2c(c1)S(=O)(=O)c1ccccc1C2=O)c1ccco1 (stereo not drawn),74*,15,-18,-4,4,-26
N#CC1(NC(=O)COC(=O)c2cc([N+](=O)[O-])ccc2N2CCOCC2)CCCCC1,52*,-6,-6,-3,1,-18
C[C@@H]1ON(C)[C@H]2C[C@H]3c4cc(N5CCCCC5)ccc4CCN3C[C@@H]12,.,-28,.,-8,1,.
O=C(OCc1nnc(-c2ccc([N+](=O)[O-])cc2)o1)C1CCN(C(=O)c2ccc(F)cc2)CC1,38*,-7,-14,-7,0,6
COc1cc2c(cc1OC)-c1cc(Nc3ccc(F)cc3)nc(=O)n1CC2,20,-5,-11,9,1,-8
CCN(CC)S(=O)(=O)c1ccc(N2CCOCC2)c(NC(=O)c2cccc3ccccc23)c1,4,40,-18,-4,12,-15
Cc1ccc(-c2csc(N=C(N)N)n2)c(C)c1,6,-29,-3,-3,38*,-11
N#C/C(=N/Nc1ccc(OC(F)(F)F)cc1)C(N)=S,54*,3,20,-5,2,41*
Cc1ccc(Br)cc1S(=O)(=O)N1CCN(c2ccccc2)CC1,1,32,36*,-6,6,-21
COC(=O)[C@@]1(Cc2ccccc2)[C@H]2C(=O)N(C)C(=O)[C@H]2[C@H]2CN=C(SCc3ccc(C#N)cc3)N21,11,-4,-13,-6,11,-10
O=C(CN1CCOCC1)Nc1nc2ccc(F)cc2s1,-1,18,-10,-3,1,-7
CC(C)Oc1cc(F)ccc1-c1cc(C(=O)Nc2ccccc2)[nH]n1,.,54*,.,-5,0,.
N#C/C(=N\Nc1ccc(Cl)cc1)C(=O)c1ccccc1,60*,4,32,-3,1,25
Cn1ccnc1C(O)c1ccccc1 (stereo not drawn),14,12,2,-2,1,-3
C#CCNC(=O)C[C@@H]1C[C@@]2(C(=O)OC)CCCCC=C2N(Cc2ccc3c(c2)OCO3)C1=O,.,3,.,-4,3,.
O=C(Nc1cccc([N+](=O)[O-])c1)c1ccc(CSc2ccccc2)cc1,19,52*,-5,-5,15,-10
COc1cc(CNC(C)c2ccccc2)cc(Br)c1OCc1ccc(F)cc1 (stereo not drawn),12,47,12,-10,9,29
CCCCNS(=O)(=O)CCNCCc1ccccc1,2,-7,-9,-6,32,-1
Nc1nonc1C(=O)NCCN=Cc1cc(Cc2ccccc2)cc(Br)c1O,12,.,62*,.,.,16
Nn1c(COc2ccccc2F)nnc1SCC(=O)NCC1CCCO1 (stereo not drawn),.,-12,.,-5,0,.
COc1ccc(N=Nc2c(C)[nH][nH]c2=O)cc1,57*,0,-7,-4,-2,-12

# Bioassay records deposited in PubChem by The Scripps Research Institute Molecular Screening Center.
